Activity calls are given as the source filed them. No cut-off for these calls is given here.
How the values were obtained:
PC-3 [1] = assay: Cell cycle arrest in human PC3 cells assessed as accumulation at G2/M phase at 1.25 uM after 72 hrs by propidium iodide staining-based flow cytometric analysis (reference value: 10.19%); type: functional
Summary of the method: (§1)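 Concentrations used were 0, 0.3, 0.6 and 1.2 μM in HepG2 and 0, 0.16, 0.31 and 1.25 μM in PC-3, with untreated cells as control, for 72 h. Cells were trypsinized, washed in PBS, fixed in cold ethanol at 4 °C overnight, then incubated 30 min in PBS containing RNase A and propidium iodide. DNA content was read by flow cytometry to give phase distribution.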

PC-3 [2] = assay: Induction of apoptosis in human PC3 cells assessed as reduction in mitochondrial membrane potential at 0.31 uM after 48 hrs by JC-1 staining-based flow cytometric analysis (reference value: 1.86%); type: functional; design: scale not given: the % may be the effect or the level left
Summary of the method: (§2)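 After overnight culture, PC-3 cells were treated in triplicate with 0, 0.16, 0.31 or 1.25 μM, or vehicle, for 48 h. They were then loaded with JC-1, and the proportion with depolarized mitochondrial membrane potential was counted by flow cytometry.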

PC-3 [3] = assay: Induction of apoptosis in human PC3 cells assessed as necrotic cells at 0.16 uM after 72 hrs by Annexin V-APC/7-AAD or propidium iodide staining-based flow cytometric analysis (reference value: 2.43%); type: functional
PC-3 [4] = assay: Induction of apoptosis in human PC3 cells assessed as reduction in mitochondrial membrane potential at 0.16 uM after 48 hrs by JC-1 staining-based flow cytometric analysis (reference value: 1.86%); type: functional; design: scale not given: the % may be the effect or the level left; summary of the method: as §2
PC-3 [5] = assay: Induction of apoptosis in human PC3 cells assessed as cell shrinkage at 0.16 to 1.25 uM after 48 hrs by Hoechst 33258 staining-based fluorescent microscopic analysis; type: functional
Summary of the method: (§3)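 PC-3 cells grown on sterile cover slips were exposed to 0, 0.16, 0.31 or 1.25 μM, or vehicle, for 48 h. Then fixed with 4% paraformaldehyde for 10 min, washed twice in PBS, stained with Hoechst 33258 for 5 min and washed again. Nuclei imaged at 350 nm excitation and 460 nm emission.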

PC-3 [6] = assay: Induction of apoptosis in human PC3 cells assessed as reduction in adherent cells at 0.16 to 1.25 uM after 48 hrs by Hoechst 33258 staining-based fluorescent microscopic analysis; type: functional, cell-based; summary of the method: as §3
PC-3 [7] = assay: Induction of apoptosis in human PC3 cells assessed as viable cells at 1.25 uM after 72 hrs by Annexin V-APC/7-AAD or propidium iodide staining-based flow cytometric analysis (reference value: 88.74%); type: functional; conditions: PC-3, 72 h, read-out: Activity
PC-3 [8] = assay: Induction of apoptosis in human PC3 cells assessed as necrotic cells at 0.31 uM after 72 hrs by Annexin V-APC/7-AAD or propidium iodide staining-based flow cytometric analysis (reference value: 2.43%); type: functional
PC-3 [9] = assay: Induction of apoptosis in human PC3 cells assessed as reduction in mitochondrial membrane potential at 1.25 uM after 48 hrs by JC-1 staining-based flow cytometric analysis (reference value: 1.86%); type: functional; design: scale not given: the % may be the effect or the level left; summary of the method: as §2
HepG2 [10] = assay: Induction of apoptosis in human HepG2 cells assessed as reduction in Hsp27 expression levels at 2 uM after 24 hrs by membrane-based sandwich immunoassay; type: functional, cell-based
Summary of the method: (§4)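 HepG2 cells treated at 2 μM for 24 h; protein extracts prepared per the kit protocol. Relative levels of 35 apoptosis-related proteins measured with a human apoptosis antibody array.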

HepG2 [11] = assay: Induction of apoptosis in human HepG2 cells assessed as reduction in mitochondrial membrane potential at 0.3 uM after 48 hrs by JC-1 staining-based flow cytometric analysis (reference value: 1.6%); type: functional; design: scale not given: the % may be the effect or the level left
Summary of the method: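 HepG2 cells cultured overnight, then incubated in triplicate with 0, 0.3, 0.6 or 1.2 μM, or vehicle, for 48 h. Stained with the cationic dye JC-1. Flow cytometry gave the percentage of cells with healthy versus collapsed mitochondrial membrane potential.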

L02 [12] = assay: Induction of apoptosis in human LO2 cells assessed as early apoptotic cells at 1.2 uM after 72 hrs by Annexin V-FITC/7-AAD or propidium iodide staining-based flow cytometric analysis (reference value: 3.65%); type: cell-based; conditions: l02, 72 h
HepG2 [13] = assay: Induction of apoptosis in human HepG2 cells assessed as reduction in adherent cells at 0.3 to 0.6 uM after 48 hrs by Hoechst 33258 staining-based fluorescent microscopic analysis; type: functional, cell-based
Summary of the method: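 HepG2 cells on sterile cover slips in 6-well plates exposed to 0, 0.3, 0.6 or 1.2 μM, or vehicle, for 48 h. Fixed in 4% paraformaldehyde for 10 min, PBS-washed, stained with Hoechst 33258 for 5 min. Nuclear morphology and adherent cell number viewed at 350 nm excitation / 460 nm emission. Non-treated cells served as control.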

HepG2 [14] = assay: Induction of apoptosis in human HepG2 cells assessed as reduction in Hsp70 expression levels at 2 uM after 24 hrs by membrane-based sandwich immunoassay; type: functional, cell-based; summary of the method: as §4
HepG2 [15] = assay: Cell cycle arrest in human HepG2 cells assessed as accumulation at G1 phase at 0.6 uM after 72 hrs by propidium iodide staining-based flow cytometric analysis (reference value: 34%); type: functional; summary of the method: as §1
HepG2 [16] = assay: Induction of apoptosis in human HepG2 cells assessed as viable cells at 0.3 uM after 72 hrs by Annexin V-APC/7-AAD or propidium iodide staining-based flow cytometric analysis (reference value: 90.08%); type: functional; conditions: HepG2, 72 h, read-out: Activity
HepG2 [17] = assay: Cell cycle arrest in human HepG2 cells assessed as accumulation at G1 phase at 1.2 uM after 72 hrs by propidium iodide staining-based flow cytometric analysis (reference value: 34%); type: functional; summary of the method: as §1
L02 [18] = assay: Induction of apoptosis in human LO2 cells assessed as necrotic cells at 50 uM after 72 hrs by Annexin V-FITC/7-AAD or propidium iodide staining-based flow cytometric analysis (reference value: 1.99%); type: cell-based; conditions: l02, 72 h
L02 [19] = assay: Induction of apoptosis in human LO2 cells assessed as late apoptotic cells at 50 uM after 72 hrs by Annexin V-FITC/7-AAD or propidium iodide staining-based flow cytometric analysis (reference value: 0.11%); type: cell-based; conditions: l02, 72 h

| SMILES | Activity (PC-3 [1]) [%] | Activity (PC-3 [2]) [%] | Activity (PC-3 [3]) [%] | Activity (PC-3 [4]) [%] | Activity (PC-3 [5]) | Activity (PC-3 [6]) | viability at 1.25 µM (PC-3 [7]) [%] | Activity (PC-3 [8]) [%] | Activity (PC-3 [9]) [%] | Activity (HepG2 [10]) | Activity (HepG2 [11]) [%] | Activity (L02 [12]) [%] | Activity (HepG2 [13]) | Activity (HepG2 [14]) | Activity (HepG2 [15]) [%] | viability at 0.3 µM (HepG2 [16]) [%] | Activity (HepG2 [17]) [%] | Activity (L02 [18]) [%] | Activity (L02 [19]) [%] |
| --- | --- | --- | --- | --- | --- | --- | --- | --- | --- | --- | --- | --- | --- | --- | --- | --- | --- | --- | --- |
| COc1ccc(-c2cc(=O)c3c(O)c(OC)c(O[C@@H]4O[C@H](C(=O)NCCOc5no[n+]([O-])c5S(=O)(=O)c5ccccc5)[C@@H](O)[C@H](O)[C@H]4O)cc3o2)cc1 | 9.1 | 35.91 | 4.42 | 17.9 | Active | Active | 36.3 | 2.76 | 61.01 | – | – | – | – | – | – | – | – | – | – |
| O=C(NCCCOc1no[n+]([O-])c1S(=O)(=O)c1ccccc1)[C@H]1O[C@@H](Oc2cc3oc(-c4ccc(OCc5ccccc5)cc4)cc(=O)c3c(O)c2OCc2ccccc2)[C@H](O)[C@@H](O)[C@@H]1O | – | – | – | – | – | – | – | – | – | Active | 15.14 | 14.2 | Active | Active | 32.02 | 79.6 | 27.12 | 2.27 | 9.83 |

Source: ChEMBL document CHEMBL4052629, “Scutellarin derivatives as apoptosis inducers: Design, synthesis and biological evaluation” (Eur J Med Chem, 2017)
